Screens deposited in PubChem BioAssay by several laboratories.
Compounds with a hit are over-represented: about 6.4% of the library has one in this group of screens.
HUVEC inhibit: human endothelial cell proliferation inhibition; AID 648; actives 1.1% (n = 86,000); viability, % at 10 µM (by protocol); HUVEC proliferation, CellTiter-Glo luminescence, 72 h; active compounds read low;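 active = viability at or below 30%; inactive = viability above 30%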;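 note: 100% = median luminescence of DMSO-only cell control wells on each plate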
H69AR inhibit: blocks growth of human H69AR lung tumor cells; H69AR lung tumor viability, ATP luminescence, 72 h; active compounds read low; actives 6% (n = 85,000); viability, % at 10 µM; AID 598;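 active = viability at or below 40%; inactive = viability above 40%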;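 note: multidrug resistant small cell line overexpressing MRP-1 efflux transporter; 100% = mean luminescence of untreated control wells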
Fibroblast inh: blocks proliferation of human lung fibroblasts. LL 47 human lung fibroblast viability, ATP luminescence; active compounds read low. AID 719. actives 1.1% (n = 85,000). viability, % at 10 µM;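 active = viability at or below 50% in the single dose screen; inactive = viability above 50%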;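 note: compound exposure lasted 72 h before the ATP readout; 100% = median luminescence of untreated cell-only wells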
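Material: human LL 47 lung fibroblast cells; quantity: 1,150 cells/well; medium: IMEM plus 15% FBS; doses: 0.1% DMSO in all compound wells; timing: overnight attachment after seeding, then 72 h compound exposure at 37 °C; detection: CellTiter-Glo luminescence; measure: % viability of median cell-only signal; controls: cell-only wells, no compound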
Jurkat viability: cytotoxic compounds reducing Jurkat cell viability. Jurkat E6.1 viability, ATP luminescence, 48 h. inhibition, % at 4 µM. actives 1.2% (n = 56,000). AID 463;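 active = inhibition above the mean inhibition of all tested compounds plus 3 SD, cut at about 28% in these data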
Numbers without * were called inactive; · = no result given.

SMILES | HUVEC inhibit | H69AR inhibit | Fibroblast inh | Jurkat viability
Cc1cc(Nc2ccccc2)nn1C(=O)c1ccc(Br)cc1 | 69 | 29* | 97 | ·
COCCNC(=O)Cn1c(=O)n(Cc2ccc(C(=O)NCc3ccco3)cc2)c(=O)c2ccccc21 | 99 | 88 | 104 | 9
O=C1c2oc3ccccc3c(=O)c2C(c2ccc(Br)cc2)N1c1ncccn1 (configuration not stated) | 102 | 73 | 107 | -6
CCOc1ccc2[nH]c(=O)c(CN(Cc3cccs3)Cc3nnnn3C(C)(C)CC)cc2c1 | 83 | 28* | 91 | 10
NS(=O)(=O)c1ccc(CCNC(=O)NC2(C(F)(F)F)Oc3ccccc3O2)cc1 | 71 | 20* | 81 | ·
CCOc1ccc(N2C(=O)C(c3ccccc3)=C(c3nc4ccccc4s3)C2NC(C)=O)cc1 (configuration not stated) | 90 | 75 | 88 | ·
COc1ccc(N=CC2=C(Nc3ccc(OC)cc3)c3c(C)nn(-c4ccccn4)c3CC2)cc1 | 3.0* | 39* | 71 | ·
Cc1cc(N2CCN(C/C=C/c3ccccc3)CC2)n2ncnc2n1 | 106 | 69 | 97 | 37*
CCN(CC)CCN1C(=O)c2oc3ccccc3c(=O)c2C1c1cccc(Br)c1 (configuration not stated) | 101 | 37* | 101 | -2
CC1CCCCN1C(=O)CSc1nnc(-c2cccnc2)n1C1CCCCC1 (configuration not stated) | 93 | 93 | 102 | -3
Cc1nc(C)c(-c2csc(NCc3ccccc3)n2)s1 | 94 | 87 | 87 | -1
O=C1CC(C(=O)Nc2cccc3ccccc23)C2(CCCC2)O1 (configuration not stated) | 87 | 76 | 94 | ·
CC1CC(C)CN(c2nc3c(c(=O)n(C)c(=O)n3C)n2CCSc2nc3ccccc3o2)C1 (configuration not stated) | · | · | · | -2
COc1ccc(O)c(-c2cc(C(F)(F)C(F)F)nc(-c3ccccc3)n2)c1 | 80 | 34* | 94 | ·
COCCCNC(=O)CCn1c(=O)c2ccccc2n(CC(=O)Nc2ccc(C)cc2C)c1=O | 99 | 94 | 103 | -10
O=C(NC1CCCCCCC1)c1ccc(CNc2c(N3CCOCC3)c(=O)c2=O)cc1 | 92 | 93 | 91 | 2
O=C(CSc1nnc(Cc2ccccc2)n1-c1ccc(Cl)cc1)N1CCOCC1 | 90 | 87 | 91 | -11
CCC(=O)Nc1nc(=S)ss1 | 88 | 88 | 101 | ·
O=S1(=O)Nc2c(ccc3cccnc23)-c2ccccc21 | · | · | · | 67*
O=C1S/C(=C/c2ccc(N3CCOCC3)o2)C(=O)N1Cc1ccc(F)cc1 | 71 | 26* | 67 | ·
CCc1nn(C(C)C(=O)NC(C)CCc2ccco2)c(=O)c2cc3occc3n12 (configuration not stated) | · | · | · | -4
Cc1ccccc1Nc1nc(N)nc(CN2C(=O)NC3(CCCCC3C)C2=O)n1 (configuration not stated) | 114 | 101 | · | 6
CCOC(=O)c1ccc(N=c2sc(C(=O)OC)cc(=O)n2Cc2ccco2)cc1 | 29* | 1.3* | 69 | 8
C=CCNC(=O)CCCCC(=O)NCC=C | 96 | 32* | 97 | 3
COC(=O)Nc1ccc(S(=O)(=O)N2c3ccccc3CCC2C)cc1 (configuration not stated) | 69 | 16* | 49* | 92*
SMILES | HUVEC inhibit | H69AR inhibit | Fibroblast inh | Jurkat viability
Cn1c(=O)c(C(=O)Nc2cccnc2)c(O)c2ccccc21 | 44 | 12* | 78 | ·
C=CCNC(=O)CCCOc1ccc(C)cc1 | 94 | 106 | 101 | ·
CCn1c(SCC(=O)Nc2nc3c(s2)CCCC3)nc2c1c(=O)n(C)c(=O)n2C | 92 | 17* | 86 | -6
O=C(Nc1ccc(Cl)cc1-c1nc2ccccc2s1)c1ccco1 | 42 | 30* | 90 | ·
CCOC(=O)C1=C(CNCc2ccc(C)cc2)NC(=O)NC1c1ccc(OC)cc1 (configuration not stated) | 94 | 50 | 97 | 35*
COc1ccc(/C=C2\CCc3ccccc3C2=O)cc1Cn1nc(C)cc1C | 87 | 15* | 80 | ·
COCCn1cnc2c(c1=O)c1nc3ccccc3nc1n2/N=C/c1cccc(OC)c1OC | 67 | 39* | 96 | -7
O=C(CNCCC1=CCCCC1)Nc1ccc(N2CCCCCC2)cc1 | 2.0* | 0.2* | 23* | ·
CCn1c(SCC(=O)N2CCCc3ccccc32)nnc1-c1ccoc1C | 93 | 94 | 93 | ·
O=C(O)[C@H](Cc1ccccc1)NC(=O)N1CCOCC1 | 97 | 97 | 102 | 1
Cc1cc(C)n(-c2nc3c(c(=O)[nH]c(=O)n3C)n2CCc2ccccc2)n1 | 77 | 24* | 92 | 13
O=C(CC1(O)C(=O)N(Cc2ccc3c(c2)OCO3)c2ccccc21)c1ccccc1 (configuration not stated) | 84 | 14* | · | -6
COc1ccccc1NC(=O)CN1CCN(C2c3ccccc3-c3ccccc32)CC1 | 66 | 38* | 78 | 13
CC(C)[C@H](NC(=O)OC(C)(C)C)C(=O)N/N=C/c1cccc2nccnc12 | 76 | 96 | 96 | ·
COC(=O)C1=CN(CC2CCCO2)C=C(C(=O)OC)C1c1ccccc1C(F)(F)F (configuration not stated) | 111 | 37* | 101 | ·
COc1ccc(-c2nc3c(Br)c(N)c(Br)cc3o2)cc1 | 60 | 29* | 80 | ·
O=C1CC(c2ccc(Cl)c(Cl)c2)CC(O)=C1C=NCCN1CCNCC1 (configuration not stated) | 88 | 108 | 95 | 4
O=C(c1cccc(F)c1F)N1CCCC1 | 93 | 109 | 94 | ·
COc1ccc(/C=N/N2C(=O)CSC2=S)cc1 | 104 | 110 | 110 | ·
CCn1c2ccccc2c2nc3cc(S(=O)(=O)N4CCOCC4)ccc3nc21 | 90 | 6.1* | 84 | 3
O=C(O)C1CC(=O)N(c2ccc(OCc3c(F)cccc3Cl)cc2)C1 (configuration not stated) | 115 | 94 | 100 | 4
CCOC(=O)c1cnc2ccc(OCC)cc2c1N1CCN(c2ccccc2OC)CC1 | 67 | 29* | 87 | ·
C=CCN(CC=C)c1nc2ccccc2nc1C(C#N)C(=O)OC(C)C (configuration not stated) | 95 | 66 | 90 | ·
Cc1nc(CC(=O)c2c(C)cc(O)cc2O)cs1 | 95 | 105 | 98 | 14
CCC(C)(C)n1nnnc1C(c1cc2cc(C)cc(C)c2[nH]c1=O)N1CCN(Cc2ccc3c(c2)OCO3)CC1 (configuration not stated) | 93 | 8.6* | 25* | ·
SMILES | HUVEC inhibit | H69AR inhibit | Fibroblast inh | Jurkat viability
Cn1c(=O)c2c(SCc3cccc(C(F)(F)F)c3)nc(-c3ccco3)nc2n(C)c1=O | 20* | 101 | 48* | 2
CC(C(=O)Nc1sc2c(c1C(=O)NCc1ccco1)CCCC2)N1C(=O)c2ccccc2C1=O (configuration not stated) | 85 | 23* | 100 | ·
COc1ccccc1N(CCC#N)C(=O)CSc1nc(-c2ccccc2)cn1N | 107 | 90 | 93 | 0
CC(=O)Nc1cc(C(=O)N2CCCC2)ccc1S(=O)(=O)c1ccc(Cl)cc1 | 103 | 103 | 98 | ·
Cn1c(=O)n(Cc2ccccc2)c(=O)c2c1nc1n2CCCN1Cc1ccccc1 | 92 | 32* | 91 | -2
CC(C)Oc1ccc(C(=O)N/N=C/c2ccc(-c3ccc(S(=O)(=O)Nc4ncccn4)cc3)o2)cc1 | 75 | 97 | 98 | ·
COc1ccc(-c2nnc(NC(=O)c3ccccc3C)o2)cc1 | 31 | 74 | 74 | 43*
COc1ccc(N2CCN(S(=O)(=O)c3ccc(OC)cc3)CC2)cc1 | 98 | 97 | 95 | -2
Cc1cc(Nc2nc3ccccc3nc2Cl)n(-c2ccccc2)n1 | 47 | 36* | 78 | ·
